HCT116 bCat-KO – beta-catenin-lacking colon tumor cell growth suppression. viability, % at 10 µM. 140,000 tested, 1.5% active. HCT116 beta-catenin knockout viability, CellTiter-Glo, 60 h; hits give low values. AID 818;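 active = viability at or under a set limit, the compound median less 4 SD, cut at about 6% in these data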;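 note: 0% = Hyamine 1622 control at 20 µM and 100% = untreated cell control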
Fibroblast inh – blocks proliferation of human lung fibroblasts | LL 47 human lung fibroblast viability, ATP luminescence; hits give low values | viability, % at 10 µM | 85,000 tested, 1.1% active | AID 719;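 active = viability at or below 50% in the single dose screen; inactive = viability above 50%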;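 note: compound exposure lasted 72 h before the ATP readout; 100% = median luminescence of untreated cell-only wells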
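Material: human lung fibroblast line LL 47, low passage; Evaluation: viability percentage against median untreated-cell control; Buffer or medium: 15% FBS in IMEM; Incubation: 72 h compound exposure at 37 °C after overnight plating; Dosing: 0.1% DMSO in all compound wells; Measured by: CellTiter-Glo luminescence.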
PTEN del growth – growth suppressors of cells with PTEN tumor suppressor deletion; HCT116 PTEN-null viability, CellTiter-Glo, 60 h; hits give low values; viability, % at 10 µM; 140,000 tested, 1.2% active; AID 827;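 active = viability at or below a set limit, 4 SD under the median of all tested compounds, cut at about 3.7% in these data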;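 note: PTEN knockout HCT116 line with beta catenin targeted HCT116 as companion control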
H69AR growth 86K – blocks growth of human H69AR lung tumor cells. H69AR lung tumor viability, ATP luminescence, 72 h; hits give low values. viability, % at 10 µM. 85,000 tested, 6% active;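 active = viability at or below 40%; inactive = viability above 40%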;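 note: multidrug resistant small cell line overexpressing MRP-1 efflux transporter; 100% = mean luminescence of untreated control wells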
HUVEC inhibit – inhibitors of human endothelial cell proliferation; HUVEC proliferation, CellTiter-Glo luminescence, 72 h; hits give low values; viability, % at 10 µM (by protocol); 86,000 tested, 1.1% active;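 active = viability at or below 30%; inactive = viability above 30%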;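 note: 100% = median luminescence of DMSO-only cell control wells on each plate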
An asterisk follows results filed as active; . = no result given. The entries come from a sample that favours hits as a whole.

SMILES | HCT116 bCat-KO | Fibroblast inh | PTEN del growth | H69AR growth 86K | HUVEC inhibit
Cc1cc(C=O)c2c(c1)C=CC1(Oc3ccccc3C(=O)N1C)O2 (stereo not drawn) | 57 | 95 | 58 | 22* | 80
COC(=O)C1=C(Cn2cnc3ccccc32)NC(=O)NC1c1cc(C)ccc1C (stereo not drawn) | 90 | 99 | 93 | 50 | 93
O=C1C(Cl)=C(N2CCOCC2)C(=O)N1c1ccccc1Cl | 97 | . | 91 | 28* | 101
Cc1cc(N2CCN(S(=O)(=O)c3ccccc3)CC2)c2ccccc2n1 | 63 | 98 | 71 | 90 | 89
C=CCn1c(SCc2nc3ccccc3c(=O)[nH]2)nnc1-c1cc2cc(Cl)ccc2o1 | 70 | 92 | 76 | 17* | 65
CC(=O)c1sc(NC(=O)C(C)(C)C)nc1C | 91 | 112 | 109 | 91 | 90
CCOc1cc(NS(=O)(=O)c2ccc(NC(C)=O)cc2)c(OCC)cc1NC(=O)c1cccs1 | 92 | . | 63 | . | .
COc1ccc(NC(=O)CN2C(=O)c3cccc4cccc2c34)cc1OC | 87 | 74 | 99 | 85 | 71
CN1CCN(c2ccccc2NC(=O)c2ccc(OCc3ccccc3)cc2)CC1 | 3.4* | 95 | 6 | . | 17*
O=C1NN(c2ccccc2)C(=O)/C1=C\c1cccc(OC(=O)c2cccs2)c1 | 93 | 96 | 89 | 3.8* | 46
CCc1ccc(C(C(=O)NC2CCCCC2)N(C(=O)CNC(=O)c2ccco2)c2cccnc2)cc1 (stereo not drawn) | . | 105 | . | 93 | 97
COc1ccccc1NC(=S)N1CCC(c2nc3cc(C)c(C)cc3[nH]2)CC1 | 86 | . | 81 | . | .
COc1ccc(S(=O)(=O)Cc2ccc(C(=O)N3CCN(c4cccc(C)c4)C(C)C3)o2)cc1 (stereo not drawn) | 23 | 56 | 21 | 25* | 50
CCOC(=O)c1cnc(SCC(=O)Nc2sc(C)c(C)c2C#N)nc1N | 2.8* | 52 | 3.1* | 94 | 61
Cc1cc2ncn(C(=O)N3CCC(C)CC3)c2cc1C | 0.6* | 104 | 0.7* | 81 | 107
CN(C1CCCCC1)S(=O)(=O)c1ccc2c(c1)c(=O)c(C(=O)N1CCc3ccccc3C1)cn2C | 82 | 91 | 86 | 5.9* | 93
Cc1ccc(NC(=O)CN(C)C(=O)Cn2ncc(Cl)c(Cl)c2=O)cc1 | 1.6* | . | 1.0* | . | .
CCOc1cc(C#N)c(NC(=O)CSc2nnnn2-c2ccc(OC)cc2)cc1OCC | 93 | 92 | 87 | 36* | 99
Cc1ccc(C#CC[N+]2(CC#Cc3ccc(C)cc3)CCCCC2)cc1 | 7 | . | 4 | . | .
O=C(CCc1ccccc1)NC(NC(=S)Nc1ccc(Br)cc1)C(Cl)(Cl)Cl (stereo not drawn) | 84 | 77 | 81 | 8.3* | 37
COc1ccc(N2C(=O)CC(Sc3nnc(-c4ccccc4)o3)C2=O)cc1 (stereo not drawn) | 98 | 2.2* | 89 | 1.4* | 95
Oc1c(I)cc(Cl)c2cccnc12 | 18 | 70 | 8 | 8.3* | 12*
COc1ccc(/C=N/NC(=O)c2ccccc2F)cc1CN1CCN(c2ccc(F)cc2)CC1 | 86 | . | 91 | . | .
COc1ccccc1NC(=O)c1nc[nH]c1C(=O)Nc1ccccc1OC | 83 | 91 | 82 | 39* | 95
Cc1cccc(-n2c(=O)[nH]c3c(C(N)=O)nc(-c4ccccc4Cl)nc32)c1 | 1.8* | 53 | 1.5* | 2.5* | 89
SMILES | HCT116 bCat-KO | Fibroblast inh | PTEN del growth | H69AR growth 86K | HUVEC inhibit
C/C(=N\Nc1cc(-c2ccccc2)nc(-c2ccccc2)n1)c1ccc(O)c(C)c1 | 11 | . | 2.0* | . | .
COc1ccc(C(=O)Nc2ccc(Cl)cc2C(=O)NCc2ccco2)cc1 | 83 | 84 | 72 | 29* | 63
O=S(=O)(c1cnc[nH]1)N1CCc2ccccc21 | 88 | 98 | 93 | 65 | 87
O=C(NCCc1ccccc1)c1c(F)c(F)c(F)c(F)c1F | 95 | . | 89 | . | .
N=c1n(CCN2CCCC2)c2ccccc2n1CC(O)c1ccco1 (stereo not drawn) | 92 | 97 | 86 | 84 | 86
COc1ccccc1CNC(=O)c1nn(-c2ccc(C)cc2)c(=O)c2c1c1ccccc1n2C | 67 | 62 | 64 | 5.2* | 71
O=[N+]([O-])/C=C/c1cn(Cc2ccccc2)c2ccccc12 | 1.6* | . | 1.1* | . | .
COC(=O)C1=C(SC)N(c2ccccc2)C(c2ccccc2)CC1=O (stereo not drawn) | 97 | . | 101 | . | .
Cc1ccc(-c2cc(-c3ccccc3Cl)[nH]n2)c(O)c1 | 26 | 66 | 44 | 1.9* | 36
CC1CCCC(NC(=S)Nc2ccc(SC(F)F)cc2)C1C (stereo not drawn) | 8 | 34* | 5 | 9.1* | 47

From PubChem
